Measurements collected from several papers.
Each line is one published result; the experiments were not run side by side.
Target: Proto-oncogene tyrosine-protein kinase Src (SRC, Homo sapiens, UniProt P12931)

SMILES | read-out | action | technique | concentration | measurement | value
Nc1ncc(-c2nc(N3CCOCC3)nc(N3CCOCC3)n2)c(C(F)F)n1 | binding |  | competition with immobilised ligand | 10 µM | remaining binding | 57%
C#Cc1n[nH]c2c(-c3cn(C(C)c4ccccn4)c(=O)[nH]c3=O)cc(F)cc12 (stereo not drawn) | enzyme activity | inhibitor |  | 1 µM | inhibition | 9.4%
CC(C)(C)c1cc(C=C(C#N)C#N)cc(Br)c1O | enzyme activity | inhibitor |  | 0.5 µM | remaining activity | 87.4%
c1ccc(C(NCCNC(c2ccccc2)c2ccccc2)c2ccccc2)cc1 | enzyme activity | inhibitor |  | 10 µM | inhibition | -24%
Cn1cc(-c2cccc(N3CCc4c(sc5c4CC(C)(C)C5)C3=O)c2CO)cc(Nc2ccncn2)c1=O | enzyme activity | inhibitor |  | 1 µM | inhibition | 39%
O=c1[nH]c2ccccc2n1C1CCN(Cc2ccc(-c3[nH]c4cc5ncnc5cc4nc3-c3ccccc3)cc2)CC1 | cell-free assay |  |  | 0.5 µM | remaining signal | 103%
O=C1c2c(O)cc(O)cc2OC(c2ccc(O)c(O)c2)C1O (stereo not drawn) | enzyme activity | inhibitor |  | 80 µM | inhibition | 53%
Cc1nn(C)cc1-c1nc2c(N3CCN(Cc4ccc(Cl)cc4)CC3)c(Cl)cnc2[nH]1 | binding |  | competition with immobilised ligand | 1 µM | remaining binding | 100%
Cn1cncc1[C@](O)(COc1ccc(C#N)cc1-c1ccc(OC(F)(F)F)cc1)c1ccc(C#N)cc1 | cell-free assay |  | competition with immobilised ligand | 1 µM | remaining binding | 81%
C[C@H](C(=O)N[C@H]1COc2ccccc2[C@@H]1S(C)(=O)=O)c1ccc(F)cc1 | enzyme activity | inhibitor |  | 10 µM | inhibition | -5%
Cn1cc(-c2cc(F)cc(N3CCn4c(cc5c4CCCC5)C3=O)c2CO)cc(Nc2ccc(N3CCN(C4COC4)CC3)cn2)c1=O | enzyme activity | inhibitor |  | 0.1 µM | inhibition | 13%
COc1ncccc1-c1cnn2ccc(N3CCN(C(=O)OC(C)C)CC3)nc12 | binding |  | competition with immobilised ligand | 1 µM | remaining binding | 100%
